From ChEMBL document CHEMBL1134546, “Structure-based design, synthesis, and biological evaluation of conformationally restricted novel 2-alkylthio-6-[1-(2,6-difluorophenyl)alkyl]-3,4-dihydro-5-alkylpyrimidin-4(3H)-ones as non-nucleoside inhibitors of HIV-1 reverse transcriptase” (J Med Chem, 2001) come the findings set out here.

Test [1] deals with MT4. The test is described as follows: Anti-HIV-1 activity against WTIIIB HIV-1 strain in MT-4 cells. Particulars: Homo sapiens. It is filed as functional, cell-based.
The test system of test [2] is MT4. In words: Anti-HIV-1 activity against Y181C HIV-1 strain in MT-4 cells. It is filed as functional, cell-based. Particulars: Homo sapiens.
Test [3] has as its system Human immunodeficiency virus 1. The test is described as follows: Anti-HIV-1 activity determined as dose required to reduce p24 antigen levels. It is filed as functional.
The test system of test [4] is Human immunodeficiency virus 1. The test is described as follows: Effective concentration against HIV-1 induced cytopathogenicity in MT-4 cells. It is filed as functional, organism-based, MT4. In outline: (§1)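 MT-4 cells (1 × 10⁴/well) incubated with serial compound dilutions (200 mM DMSO stock diluted in medium), with or without HIV-1 IIIB (100 CCID₅₀/well), 4 days at 37 °C in RPMI 1640 with 10% FCS. Viable cells counted by MTT. CC₅₀ from mock-infected cells and EC₅₀ as 50% protection from virus-induced cytopathicity, run in parallel. Mean of at least two experiments.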

The test system of test [5] is MT4. The test is described as follows: Cytotoxicity against MT-4 cells. It is filed as functional, Homo sapiens. Particulars: Homo sapiens, MT4. In outline: as §1
Test [6] concerns MT4. In words: CC50/EC50 ratio of the compound. It is filed as functional. In outline:
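Selectivity index, calculated as CC₅₀/EC₅₀. Both values come from the parallel MTT readout in mock-infected and HIV-1 IIIB-infected MT-4 cells (4-day incubation at 37 °C).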

Test [7] deals with Human immunodeficiency virus type 1 reverse transcriptase (Human immunodeficiency virus 1, UniProt Q72547). In words: Inhibitory activity against HIV-1 recombinant reverse transcriptase.
[8] abbreviates: Human immunodeficiency virus 1, MT4.

`Cc1ccnc2c1NC(=O)c1cccnc1N2C1CC1` [NEVIRAPINE]: the EC50 was 0.37 µM in the test with MT4 [1] and > 30 µM in the test with MT4 [2].

In test [3], `CCC(c1cc(O)nc(SC2CCCC2)n1)c1c(F)cccc1F` (stereo unspecified) came in with an EC90 of 0.08 µM, an EC99 of 0.15 µM and an EC99.9 of 0.3 µM. Also, the EC50 in test [4] (setting [8]) was 0.15 µM. Also, the CC50 with MT4 [5] is > 200 µM. Also, the Selectivity index in the test with MT4 [6] was found to be 1333.

With `CC(C)Sc1nc(O)cc(C(C)c2ccccc2)n1` (stereo unspecified), the EC50 in test [4] (setting [8]) is 0.9 µM. The CC50 in the test on MT4 [5] was > 200 µM. For the same molecule, in test [7], the concentration for half-maximal inhibition (IC50) came out at 2.3 µM. The Selectivity index with MT4 [6] is given as >222.

In turn, `CCC(c1cc(O)nc(SC(C)C)n1)c1cccc2ccccc12` (stereo unspecified) showed a concentration for a half-maximal effect (EC50) in test [4] (setting [8]) of 1.5 µM. In the test with MT4 [5], this molecule displayed a CC50 of 50 µM. In addition, the IC50 in test [7] was 0.8 µM. In addition, in the test with MT4 [6], the Selectivity index is given as 33.3.

In turn, `Cc1c(O)nc(SC(C)C)nc1C(C)c1c(F)cccc1F` (stereo unspecified) came in with an EC50 in test [4] (setting [8]) of 0.007 µM. For the same molecule, the CC50 in the test with MT4 [5] is > 200 µM. The IC50 in test [7] came to 0.019 µM. Further, the Selectivity index in the test with MT4 [6] was >28570.

In test [4] (setting [8]), `CC(C)Sc1nc(O)cc(C(C)c2cccc3ccccc23)n1` (stereo unspecified) showed an EC50 of 1.1 µM. Besides, half-maximal cytotoxicity in the test with MT4 [5] (CC50) was put at 119 µM. For the same molecule, in test [7], the IC50 turned out to be 5.8 µM. In addition, in the test with MT4 [6], the Selectivity index is 108.

As for `CC(c1cc(O)nc(SC2CCCCC2)n1)c1cccc2ccccc12` (stereo unspecified), in test [4] (setting [8]), it took 0.14 µM to reach a half-maximal effect (EC50). The molecule further came in with a CC50 with MT4 [5] of 45 µM. Besides, the IC50 in test [7] was found to be 2.6 µM. Moreover, the Selectivity index in the test with MT4 [6] stood at 321.4.

In test [4] (setting [8]), `CC(c1cc(O)nc(SC2CCCCC2)n1)c1c(F)cccc1F` (stereo unspecified) registered an EC50 of 0.16 µM. Besides, in the test on MT4 [5], the CC50 is > 200 µM. In addition, the Selectivity index in the test with MT4 [6] is >1250.

In test [4] (setting [8]), `CCC(C)Sc1nc(O)cc(Cc2c(F)cccc2F)n1` (stereo unspecified) came in with an EC50 of 0.04 µM. In the test with MT4 [6], the Selectivity index is recorded as >5000.

In turn, `CCC(c1cc(O)nc(SC2CCCC2)n1)c1cccc2ccccc12` (stereo unspecified) registered a concentration giving a half-maximal response (EC50) in test [4] (setting [8]) of 3 µM. Moreover, in the test with MT4 [5], it took 51 µM to reach half-maximal cytotoxicity (CC50). Moreover, the Selectivity index with MT4 [6] was found to be 17.

`CC(c1cc(=O)[nH]c(SC2CCCC2)n1)c1c(F)cccc1F` (stereo unspecified): in test [3], the EC90 came to 0.015 µM, the EC99 was 0.035 µM and the EC99.9 was found to be 0.09 µM. In test [4] (setting [8]), this molecule displayed an EC50 of 0.03 µM. Besides, in the test on MT4 [5], the CC50 is > 200 µM. Besides, the IC50 in test [7] turned out to be 0.05 µM. Besides, the Selectivity index in the test with MT4 [6] was >6666.

As for `CCC(C)Sc1nc(O)cc(C(C)c2c(F)cccc2F)n1` (stereo unspecified), the EC50 in test [4] (setting [8]) was determined as 0.03 µM. Moreover, the CC50 in the test on MT4 [5] was > 200 µM. Moreover, the Selectivity index in the test with MT4 [6] is recorded as >6666.

For the molecule `CCC(C)Sc1nc(O)cc(C(CC)c2ccccc2)n1` (stereo unspecified), in test [4] (setting [8]), the EC50 was determined as 0.4 µM. In the test on MT4 [5], the CC50 is > 200 µM. Besides, the Selectivity index in the test on MT4 [6] is >500.

`Cc1c(O)nc(SCC(C)C)nc1C(C)c1c(F)cccc1F` (stereo unspecified) displayed an EC50 in test [4] (setting [8]) of 0.01 µM. For the same molecule, in the test with MT4 [5], the CC50 is > 200 µM. Also, the Selectivity index in the test on MT4 [6] is >20000.

Turning to `CCCCSc1nc(O)c(C)c(C(C)c2c(F)cccc2F)n1` (stereo unspecified), the EC50 in test [4] (setting [8]) stood at 0.008 µM. Moreover, in the test on MT4 [5], the midpoint of cytotoxicity, the CC50, lay at 112 µM. Further, the Selectivity index in the test on MT4 [6] was determined as 14000.

Regarding `CCC(c1cc(O)nc(SC(C)C)n1)c1c(F)cccc1F` (stereo unspecified), in test [3], the EC90 was 0.015 µM, the EC99 is 0.035 µM and the EC99.9 worked out at 0.09 µM. Besides, the EC50 in test [4] (setting [8]) was found to be 0.08 µM. For the same molecule, the CC50 in the test with MT4 [5] is 70 µM. The Selectivity index with MT4 [6] is recorded as 875.

On to `Cc1c(C(C)c2c(F)cccc2F)nc(SC2CCCC2)[nH]c1=O` (stereo in doubt; 3w), for which, in test [3], the EC90 was 0.006 µM, it took 0.015 µM to reach the 99% level (EC99) and the EC99.9 turned out to be 0.033 µM. The molecule also came in with an EC50 in test [4] (mt4) of 0.006 µM. Moreover, the IC50 in test [7] was 0.005 µM. For the same molecule, the Selectivity index with MT4 [6] was >33333.

For `CCC(c1cc(O)nc(SC2CCCC2)n1)c1c(Cl)cccc1Cl` (stereo unspecified), it took 1 µM to reach a half-maximal effect in test [4] (setting [8]) (EC50). Also, the CC50 with MT4 [5] worked out at 23.4 µM. Moreover, the Selectivity index in the test with MT4 [6] amounted to 23.4.

In test [3], `CC(C)Sc1nc(O)cc(C(C)c2c(F)cccc2F)n1` (stereo unspecified) gave an EC90 of 0.042 µM, an EC99 of 0.083 µM and an EC99.9 of 0.19 µM. The EC50 in test [4] (setting [8]) came out at 0.05 µM. The midpoint of cytotoxicity in the test with MT4 [5], the CC50, lay at 167 µM. Besides, the Selectivity index with MT4 [6] is 3340.

`CC(C)Sc1nc(O)cc(C(C)c2c(Cl)cccc2Cl)n1` (stereo unspecified) displayed an EC50 in test [4] (setting [8]) of 1.2 µM. The molecule further registered a CC50 in the test with MT4 [5] of 117 µM. Moreover, the Selectivity index in the test on MT4 [6] is on record as 97.5.

In turn, `CCC(c1cc(O)nc(SC2CCCCC2)n1)c1cccc2ccccc12` (stereo unspecified) returned an EC50 in test [4] (setting [8]) of 0.18 µM. The molecule further yielded a CC50 with MT4 [5] of 16.9 µM. In addition, the IC50 in test [7] is 1.4 µM. The Selectivity index with MT4 [6] was determined as 94.

As for `CCC(c1cc(O)nc(SC(C)C)n1)c1c(Cl)cccc1Cl` (stereo unspecified), the EC50 in test [4] (setting [8]) worked out at 0.4 µM. The CC50 in the test with MT4 [5] is > 200 µM. Moreover, the Selectivity index with MT4 [6] is >500.
